Key:
[1] = substrate: C/C(=C\C(O)C12OC1(C)C(=O)c1ccccc1C2=O)CCCC(C)CCCC(C)CCCC(C)C; experiment: (§1) Km value at Vitamin K epoxide reductase
How it was run: (§2)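 Analogues served as alternative substrates in place of vitamin K1 epoxide for beef liver microsomal reductase (0.02% Emulgen 911, DTT), at 10–100 μM (12 levels). Km and Vmax came from rates of quinone product formation, not from substrate consumption. They were reported only where the quinone product was stable to DTT.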

[2] = substrate: C/C(=C\CC12OC1(C)C(=O)c1ccccc1C2=O)CCCC(C)CCCC(C)CCCC(C)C; experiment: as §1; how it was run: as §2
[3] = substrate: C/C(=C\CC12OC1(CF)C(=O)c1ccccc1C2=O)CCCC(C)CCCC(C)CCCC(C)C; experiment: as §1; how it was run: as §2
[4] = substrate: C/C(=C\CC12OC1(CO)C(=O)c1ccccc1C2=O)CCCC(C)CCCC(C)CCCC(C)C; experiment: as §1; how it was run: as §2
[5] = substrate: CC(C)CCCC(C)CCCC(C)CCCC(C)/C=C/C12OC1(C)C(=O)c1ccccc1C2=O; experiment: as §1; how it was run: as §2
[6] = substrate: CC(C)CCCC(C)CCCC(C)CCCC(C)CC(O)C12OC1(C)C(=O)c1ccccc1C2=O; experiment: as §1; how it was run: as §2
[7] = substrate: CC(C)CCCC(C)CCCC(C)CCCC(C)CCC12OC1(C)C(=O)c1ccccc1C2=O; experiment: as §1; how it was run: as §2
[8] = substrate: C/C(=C\C(O)C12OC1(C)C(=O)c1ccccc1C2=O)CCCC(C)CCCC(C)CCCC(C)C; experiment: (§3) Vmax value at Vitamin K epoxide reductase; how it was run: as §2
[9] = substrate: C/C(=C\CC12OC1(C)C(=O)c1ccccc1C2=O)CCCC(C)CCCC(C)CCCC(C)C; experiment: as §3; how it was run: as §2
[10] = substrate: C/C(=C\CC12OC1(CF)C(=O)c1ccccc1C2=O)CCCC(C)CCCC(C)CCCC(C)C; experiment: as §3; how it was run: as §2
[11] = substrate: C/C(=C\CC12OC1(CO)C(=O)c1ccccc1C2=O)CCCC(C)CCCC(C)CCCC(C)C; experiment: as §3; how it was run: as §2
[12] = substrate: CC(C)CCCC(C)CCCC(C)CCCC(C)/C=C/C12OC1(C)C(=O)c1ccccc1C2=O; experiment: as §3; how it was run: as §2
[13] = substrate: CC(C)CCCC(C)CCCC(C)CCCC(C)CC(O)C12OC1(C)C(=O)c1ccccc1C2=O; experiment: as §3; how it was run: as §2
[14] = substrate: CC(C)CCCC(C)CCCC(C)CCCC(C)CCC12OC1(C)C(=O)c1ccccc1C2=O; experiment: as §3; how it was run: as §2

B1: Vitamin K epoxide reductase complex subunit 1 (Bos taurus), Q6B4J2 (protein)
chain: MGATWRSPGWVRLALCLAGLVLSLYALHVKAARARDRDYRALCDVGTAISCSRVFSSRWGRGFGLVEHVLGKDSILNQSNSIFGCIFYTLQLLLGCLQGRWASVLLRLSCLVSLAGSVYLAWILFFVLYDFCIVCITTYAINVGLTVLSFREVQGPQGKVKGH
Km [1]: 25 µM
Km [2]: 18 µM
Km [3]: 20 µM
Km [4]: 10 µM
Km [5]: 68 µM
Km [6]: 34 µM
Km [7]: 30 µM
Vmax [8]: 2.4 pmol/s/mg
Vmax [9]: 2.9 pmol/s/mg
Vmax [10]: 4 pmol/s/mg
Vmax [11]: 3.4 pmol/s/mg
Vmax [12]: 2 pmol/s/mg
Vmax [13]: 1.6 pmol/s/mg
Vmax [14]: 2.1 pmol/s/mg

From ChEMBL document CHEMBL1124804, “Substituted vitamin K epoxide analogues. New competitive inhibitors and substrates of vitamin K1 epoxide reductase” (J Med Chem, 1990)
